The text below walks through data of ChEMBL document CHEMBL1159071, “Discovery of 4-(5-methyloxazolo[4,5-b]pyridin-2-yl)-1,4-diazabicyclo[3.2.2]nonane (CP-810,123), a novel alpha 7 nicotinic acetylcholine receptor agonist for the treatment of cognitive disorders in schizophrenia: synthesis, SAR development, and in vivo efficacy in cognition models” (J Med Chem, 2010).

pIC50, pKi: −log10 of the molar value. Activity calls are given as the source filed them. The rule behind the calls is not given here.

Data set [1] concerns Rattus norvegicus. Put plainly: Free plasma concentration in Sprague-Dawley rat auditory sensory gating deficit model at 0.3 mg/kg, sc after 40 mins. Type of data set: functional. The settings on record: route subcutaneous. Put shortly:
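Rats given 0.3 mg/kg sc; free plasma concentration measured about 40 min after dosing.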

Data set [2] in a line: Permeability from apical to basolateral side in dog MDCK cells at 2 uM. The note with it: read-out: permeability. In kind it is ADME, cell-based, Canis lupus familiaris. The method, boiled down:
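MS quantification of apical-to-basolateral transfer of compound at 2 μM across contiguous MDCK cell monolayers.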

In data set [3] the target is T1, 5-hydroxytryptamine receptor 3A (Mus musculus, UniProt P23979).
T1 sequence (P23979 whole entry): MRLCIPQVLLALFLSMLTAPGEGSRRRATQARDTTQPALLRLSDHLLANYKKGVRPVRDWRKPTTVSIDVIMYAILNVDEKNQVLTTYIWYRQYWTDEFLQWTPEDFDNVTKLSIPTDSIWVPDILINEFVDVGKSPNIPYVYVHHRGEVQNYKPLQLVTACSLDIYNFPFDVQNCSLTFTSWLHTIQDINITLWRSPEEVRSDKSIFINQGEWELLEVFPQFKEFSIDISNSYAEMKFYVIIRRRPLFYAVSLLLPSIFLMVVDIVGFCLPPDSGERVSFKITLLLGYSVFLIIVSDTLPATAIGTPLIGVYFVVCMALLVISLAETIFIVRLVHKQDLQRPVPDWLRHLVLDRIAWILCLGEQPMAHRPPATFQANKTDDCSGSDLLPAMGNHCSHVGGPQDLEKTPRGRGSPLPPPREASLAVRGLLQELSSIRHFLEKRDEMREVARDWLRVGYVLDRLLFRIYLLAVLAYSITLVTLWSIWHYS
The experiment in a line: Displacement of [3H]LY278584 from mouse 5HT3 receptor expressed in HEK293 cells. Type of data set: cell-based. Put shortly: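 Mouse 5-HT3A in HEK293 cell homogenate, 20 mM Tris-HCl pH 7.4 with 154 mM NaCl. [3H]LY278584 1 nM final; nonspecific binding with 10 μM ICS205-930; 60 min at 37 °C, then filtration onto PEI-soaked GF/B. Ki by Cheng-Prusoff; mean of three six-point curves in triplicate in one assay; tropisetron standard.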
Background: Loss of bound radioactivity is the signal in a displacement assay; it reports binding, not function.

Data set [4] is described as follows: Oral bioavailability in rat. Type of data set: ADME, organism-based. The settings on record: in vivo.
Data set [5] concerns the target Neuronal acetylcholine receptor; alpha3/beta4 (Homo sapiens, UniProt P30926+P32297). The experiment in a line: Displacement of [3H]epibatidine from alpha3beta4 nAChR expressed in IMR32 cells. Type of data set: cell-based, IMR-32. Put shortly:
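Alpha3β4 binding in IMR32 cells with [3H]epibatidine radioligand. Six-point concentration-response curve run in triplicate and averaged.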

Data set [6] addresses T2, Muscarinic acetylcholine receptor M5 (Homo sapiens, UniProt P08912).
T2 sequence (P08912 whole entry): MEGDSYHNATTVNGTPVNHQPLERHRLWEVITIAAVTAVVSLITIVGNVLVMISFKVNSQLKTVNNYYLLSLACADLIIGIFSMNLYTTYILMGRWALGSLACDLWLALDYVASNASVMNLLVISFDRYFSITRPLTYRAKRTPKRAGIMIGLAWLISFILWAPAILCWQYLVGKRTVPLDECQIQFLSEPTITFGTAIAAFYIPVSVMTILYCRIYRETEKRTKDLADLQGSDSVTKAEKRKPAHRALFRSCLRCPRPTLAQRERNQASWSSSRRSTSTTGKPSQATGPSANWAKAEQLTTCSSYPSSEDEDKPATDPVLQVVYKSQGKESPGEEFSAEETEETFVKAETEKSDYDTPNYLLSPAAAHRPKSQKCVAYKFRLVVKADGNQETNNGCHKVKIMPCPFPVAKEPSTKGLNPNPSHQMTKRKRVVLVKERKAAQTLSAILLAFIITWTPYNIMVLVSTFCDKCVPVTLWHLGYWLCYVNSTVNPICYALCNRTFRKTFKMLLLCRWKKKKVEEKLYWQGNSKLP
The experiment in a line: Inhibition of muscarinic M5 receptor.

Data set [7] can be described thus: Ratio of drug level in brain to plasma of rat at 1 mg/kg, sc after 40 mins. The note with it: brain and plasma.
A further data set has as its system Plasma. Put plainly: Fraction unbound in rat plasma. Type of data set: ADME, cell-free.
The target in data set [8] is T3, 5-hydroxytryptamine receptor 3A (Homo sapiens, UniProt P46098).
T3 sequence (P46098 whole entry): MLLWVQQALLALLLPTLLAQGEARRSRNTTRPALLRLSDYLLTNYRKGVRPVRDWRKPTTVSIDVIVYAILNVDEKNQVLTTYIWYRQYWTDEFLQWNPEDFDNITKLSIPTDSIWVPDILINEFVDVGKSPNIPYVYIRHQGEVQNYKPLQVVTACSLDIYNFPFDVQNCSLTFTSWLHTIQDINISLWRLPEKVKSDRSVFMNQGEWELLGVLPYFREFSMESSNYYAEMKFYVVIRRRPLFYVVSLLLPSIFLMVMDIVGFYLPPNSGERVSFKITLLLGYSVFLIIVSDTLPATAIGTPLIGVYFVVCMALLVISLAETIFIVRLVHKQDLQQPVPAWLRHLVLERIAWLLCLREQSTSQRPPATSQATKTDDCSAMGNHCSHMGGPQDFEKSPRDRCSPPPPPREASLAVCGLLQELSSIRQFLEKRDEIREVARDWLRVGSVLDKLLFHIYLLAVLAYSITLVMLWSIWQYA
The experiment in a line: […] at human 5HT3 receptor expressed in human skin epithelial cells assessed as stimulation of calcium flux by FLIPR assay. In kind it is functional, cell-based, Epithelial cell. Put shortly: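 Human 5-HT3A stably in human skin epithelial cells, plated 15 000 cells/well 2 days ahead; loaded 1 h at 37 °C with Fluo-4 (8 μM final), washed into HBSS with 20 mM Tris-HEPES, 1 μM atropine, 4 mM Ca2+, pH 7.4. Compound added 2 min, then 5-HT challenge (250 nM final) 2 min; FLIPR calcium read.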

Data set [9] deals with Rattus norvegicus. The experiment in a line: Cognitive enhancement in Sprague-Dawley rat assessed as reversal of amphetamine-induced auditory sensory gating deficit at 0.3 mg/kg, sc. In kind it is functional, organism-based. On the set-up: dose 0.3 mg/kg. Put shortly: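 Male Sprague-Dawley rats (250-300 g) under chloral hydrate (400 mg/kg ip), femoral vein cannulated. CA3 hippocampal field potential recorded; auditory-evoked responses averaged over 50 stimulus pairs at 10 s interstimulus interval. Gating disrupted by d-amphetamine 1 mg/kg iv; compound sc. Read-out is reversal of the amphetamine deficit; PBS vehicle; two-tailed paired t-test.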

Chain of Neuronal acetylcholine receptor; alpha3/beta4 (P30926 whole entry): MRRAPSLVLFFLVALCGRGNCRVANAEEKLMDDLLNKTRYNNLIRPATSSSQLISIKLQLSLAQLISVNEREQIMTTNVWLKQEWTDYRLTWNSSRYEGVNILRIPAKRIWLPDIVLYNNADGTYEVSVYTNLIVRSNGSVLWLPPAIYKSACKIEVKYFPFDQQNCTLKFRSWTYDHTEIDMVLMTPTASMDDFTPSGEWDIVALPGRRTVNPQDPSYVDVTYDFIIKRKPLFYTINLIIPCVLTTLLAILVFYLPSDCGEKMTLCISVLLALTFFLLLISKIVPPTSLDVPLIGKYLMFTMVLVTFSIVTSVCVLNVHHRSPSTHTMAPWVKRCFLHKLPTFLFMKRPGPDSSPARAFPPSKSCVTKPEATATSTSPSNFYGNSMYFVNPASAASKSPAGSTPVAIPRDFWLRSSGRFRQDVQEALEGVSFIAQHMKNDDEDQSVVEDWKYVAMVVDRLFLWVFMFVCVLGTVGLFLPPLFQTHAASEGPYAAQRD
Chain of Neuronal acetylcholine receptor; alpha3/beta4 (P32297 whole entry): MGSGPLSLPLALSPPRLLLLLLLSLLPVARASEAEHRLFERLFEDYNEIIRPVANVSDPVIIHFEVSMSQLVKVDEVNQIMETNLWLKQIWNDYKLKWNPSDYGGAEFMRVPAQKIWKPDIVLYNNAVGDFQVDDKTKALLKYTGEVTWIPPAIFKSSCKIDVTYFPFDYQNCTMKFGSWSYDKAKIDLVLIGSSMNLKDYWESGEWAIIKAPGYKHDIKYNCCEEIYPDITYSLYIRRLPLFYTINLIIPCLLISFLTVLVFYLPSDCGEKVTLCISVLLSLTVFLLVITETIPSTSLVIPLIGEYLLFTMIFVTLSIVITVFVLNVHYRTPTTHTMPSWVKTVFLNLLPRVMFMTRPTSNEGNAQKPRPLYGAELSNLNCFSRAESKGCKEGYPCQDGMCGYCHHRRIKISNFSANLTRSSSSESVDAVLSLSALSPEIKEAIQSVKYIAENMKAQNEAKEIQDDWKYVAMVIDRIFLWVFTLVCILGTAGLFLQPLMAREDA

Take `Cc1ccc2oc(N3CCN4CCC3CC4)nc2n1`: the “Cp(f)” value with Rattus norvegicus [1] is 326 nM. In data set [2], the Papp A→B at 2 µM is 18 ×10⁻⁶ cm/s. For the same compound, the pKi – broadly, the Ki on a negative log10 scale, so that one unit is a factor of ten – is 6.57 in data set [3], 5.27 in data set [5] and 5.28 in data set [6]. Further, the bioavailability (in general, the share of a dose that reaches the circulation, judged against a reference dose that is usually intravenous) in data set [4] is 73%. In addition, the Kp – broadly, the ratio of the level in a tissue or fluid to that in plasma or blood – at 40 min in data set [7] was found to be 1.5. The compound further yielded a Fu with Plasma of 0.78%. The pIC50 – broadly, the IC50 on a negative log10 scale, so that one unit is a factor of ten – in [8] is 8.30. In the data set on Rattus norvegicus [9], the outcome was Active.
